Laboratory results reported in ChEMBL document CHEMBL3774303, “Discovery of novel pyrrolo[2,3-b]pyridine derivatives bearing 1,2,3-triazole moiety as c-Met kinase inhibitors” (Bioorg Med Chem Lett, 2016).

Legend:
HT-29 = assay: Cytotoxicity against human HT-29 cells assessed as reduction in cell growth after 72 hrs by MTT assay; conditions: HT-29, 72 h
MCF7 = assay: Cytotoxicity against human MCF7 cells assessed as reduction in cell growth after 72 hrs by MTT assay; type: functional, cell-based; conditions: MCF7, 72 h
In short: (§1)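 Cells grown in MEM with 10% FBS were seeded at about 4 × 10³ cells/well and held 24 h at 37 °C in 5% CO₂. Compounds were then added and cells cultured 72 h. IC50 is the average of triplicate determinations.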

[1] = Cytotoxicity against human PC3 cells assessed as reduction in cell growth after 72 hrs by MTT assay; type: functional, cell-based; conditions: PC-3, 72 h; in short: as §1
A549 = assay: Cytotoxicity against human A549 cells assessed as reduction in cell growth after 72 hrs by MTT assay; conditions: A549, 72 h
[2] = molecular target: Mast/stem cell growth factor receptor Kit (Homo sapiens, UniProt P10721); assay: Inhibition of cKit (unknown origin) using poly (Glu, Tyr) 4:1 as substrate after 30 mins by HTRF assay
In short: (§2)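 HTRF tyrosine-kinase assay with purified enzyme on preloaded poly(Glu,Tyr) 4:1 substrate (20 μg/mL). ATP was added from a 10 mM solution in HEPES buffer (50 mM, pH 7.0, with Mg²⁺, Mn²⁺, DTT, 0.1% NaN₃), and compounds in 1% DMSO.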

[3] = molecular target: Platelet-derived growth factor receptor beta (Homo sapiens, UniProt P09619); assay: Inhibition of PDGFRbeta (unknown origin) using poly (Glu, Tyr) 4:1 as substrate after 30 mins by HTRF assay; in short: as §2
[4] = molecular target: Hepatocyte growth factor receptor (Homo sapiens, UniProt P08581); assay: Inhibition of cMet (unknown origin) using poly (Glu, Tyr) 4:1 as substrate after 30 mins by HTRF assay
[5] = molecular target: T1, Receptor-type tyrosine-protein kinase FLT3 (Homo sapiens, UniProt P36888); assay: Inhibition of FLT3 (unknown origin) using poly (Glu, Tyr) 4:1 as substrate after 30 mins by HTRF assay; in short: as §2
T1 sequence (P36888 whole entry): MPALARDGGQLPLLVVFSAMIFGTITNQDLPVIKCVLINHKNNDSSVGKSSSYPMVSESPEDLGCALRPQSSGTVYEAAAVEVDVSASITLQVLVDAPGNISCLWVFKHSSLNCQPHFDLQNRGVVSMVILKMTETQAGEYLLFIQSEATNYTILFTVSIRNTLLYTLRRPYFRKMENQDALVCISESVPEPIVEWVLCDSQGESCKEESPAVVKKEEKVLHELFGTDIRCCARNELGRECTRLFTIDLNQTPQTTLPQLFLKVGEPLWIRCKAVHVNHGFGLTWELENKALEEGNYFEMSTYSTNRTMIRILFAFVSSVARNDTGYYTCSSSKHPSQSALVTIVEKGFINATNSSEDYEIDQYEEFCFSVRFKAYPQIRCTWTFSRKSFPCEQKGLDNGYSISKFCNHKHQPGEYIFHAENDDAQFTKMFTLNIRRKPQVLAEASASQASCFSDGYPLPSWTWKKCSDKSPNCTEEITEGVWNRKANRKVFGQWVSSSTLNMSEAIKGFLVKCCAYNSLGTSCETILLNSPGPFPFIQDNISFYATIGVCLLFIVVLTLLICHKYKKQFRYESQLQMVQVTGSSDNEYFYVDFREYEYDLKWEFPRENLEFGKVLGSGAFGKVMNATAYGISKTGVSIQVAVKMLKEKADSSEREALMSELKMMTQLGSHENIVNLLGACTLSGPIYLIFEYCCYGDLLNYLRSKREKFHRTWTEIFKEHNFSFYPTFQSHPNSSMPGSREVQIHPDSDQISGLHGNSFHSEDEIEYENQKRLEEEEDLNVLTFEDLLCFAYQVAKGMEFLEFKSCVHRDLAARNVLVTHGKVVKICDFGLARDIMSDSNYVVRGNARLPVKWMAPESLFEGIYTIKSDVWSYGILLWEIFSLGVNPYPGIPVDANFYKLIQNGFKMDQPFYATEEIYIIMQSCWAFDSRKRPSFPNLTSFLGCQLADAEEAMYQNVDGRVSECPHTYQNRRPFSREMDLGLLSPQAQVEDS

[6] = molecular target: Vascular endothelial growth factor receptor 2 (Homo sapiens, UniProt P35968); assay: Inhibition of KDR (unknown origin) using poly (Glu, Tyr) 4:1 as substrate after 30 mins by HTRF assay; in short: as §2
Vascular endothelial growth factor receptor 2, sequence (P35968 whole entry): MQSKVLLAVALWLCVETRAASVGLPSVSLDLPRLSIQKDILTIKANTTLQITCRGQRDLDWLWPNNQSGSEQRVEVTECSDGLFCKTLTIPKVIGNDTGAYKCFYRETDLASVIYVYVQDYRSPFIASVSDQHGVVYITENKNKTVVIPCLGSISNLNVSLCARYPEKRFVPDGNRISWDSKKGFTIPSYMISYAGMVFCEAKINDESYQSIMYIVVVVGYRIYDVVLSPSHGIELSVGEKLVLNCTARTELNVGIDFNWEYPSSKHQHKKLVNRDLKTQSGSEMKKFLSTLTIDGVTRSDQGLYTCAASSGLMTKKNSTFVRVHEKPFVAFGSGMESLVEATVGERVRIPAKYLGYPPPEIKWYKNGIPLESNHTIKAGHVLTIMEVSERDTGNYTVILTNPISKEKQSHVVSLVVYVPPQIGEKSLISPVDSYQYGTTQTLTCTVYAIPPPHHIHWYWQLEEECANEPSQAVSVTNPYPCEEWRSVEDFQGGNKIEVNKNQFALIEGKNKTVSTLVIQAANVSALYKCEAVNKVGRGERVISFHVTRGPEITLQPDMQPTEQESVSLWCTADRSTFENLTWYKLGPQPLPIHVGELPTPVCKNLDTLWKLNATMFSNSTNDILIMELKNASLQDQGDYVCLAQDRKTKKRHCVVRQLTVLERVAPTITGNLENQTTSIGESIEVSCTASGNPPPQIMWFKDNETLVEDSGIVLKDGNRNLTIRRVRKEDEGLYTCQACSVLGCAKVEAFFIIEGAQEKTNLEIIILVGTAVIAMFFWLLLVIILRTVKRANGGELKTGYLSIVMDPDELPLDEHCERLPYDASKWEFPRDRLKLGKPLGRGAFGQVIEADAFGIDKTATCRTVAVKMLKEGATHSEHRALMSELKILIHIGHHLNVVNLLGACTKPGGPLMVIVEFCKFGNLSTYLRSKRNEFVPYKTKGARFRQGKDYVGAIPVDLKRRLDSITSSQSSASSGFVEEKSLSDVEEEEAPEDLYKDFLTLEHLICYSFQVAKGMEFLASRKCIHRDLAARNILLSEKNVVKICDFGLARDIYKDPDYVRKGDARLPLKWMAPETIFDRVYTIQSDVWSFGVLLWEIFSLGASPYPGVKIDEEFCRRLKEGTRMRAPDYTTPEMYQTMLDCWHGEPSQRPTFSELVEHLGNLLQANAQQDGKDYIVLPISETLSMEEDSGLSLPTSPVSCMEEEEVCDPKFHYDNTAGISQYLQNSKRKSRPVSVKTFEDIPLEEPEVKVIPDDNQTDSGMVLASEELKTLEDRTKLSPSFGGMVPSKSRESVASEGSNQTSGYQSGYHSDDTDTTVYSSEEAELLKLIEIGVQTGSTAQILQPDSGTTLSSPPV

Mast/stem cell growth factor receptor Kit, sequence (P10721 whole entry): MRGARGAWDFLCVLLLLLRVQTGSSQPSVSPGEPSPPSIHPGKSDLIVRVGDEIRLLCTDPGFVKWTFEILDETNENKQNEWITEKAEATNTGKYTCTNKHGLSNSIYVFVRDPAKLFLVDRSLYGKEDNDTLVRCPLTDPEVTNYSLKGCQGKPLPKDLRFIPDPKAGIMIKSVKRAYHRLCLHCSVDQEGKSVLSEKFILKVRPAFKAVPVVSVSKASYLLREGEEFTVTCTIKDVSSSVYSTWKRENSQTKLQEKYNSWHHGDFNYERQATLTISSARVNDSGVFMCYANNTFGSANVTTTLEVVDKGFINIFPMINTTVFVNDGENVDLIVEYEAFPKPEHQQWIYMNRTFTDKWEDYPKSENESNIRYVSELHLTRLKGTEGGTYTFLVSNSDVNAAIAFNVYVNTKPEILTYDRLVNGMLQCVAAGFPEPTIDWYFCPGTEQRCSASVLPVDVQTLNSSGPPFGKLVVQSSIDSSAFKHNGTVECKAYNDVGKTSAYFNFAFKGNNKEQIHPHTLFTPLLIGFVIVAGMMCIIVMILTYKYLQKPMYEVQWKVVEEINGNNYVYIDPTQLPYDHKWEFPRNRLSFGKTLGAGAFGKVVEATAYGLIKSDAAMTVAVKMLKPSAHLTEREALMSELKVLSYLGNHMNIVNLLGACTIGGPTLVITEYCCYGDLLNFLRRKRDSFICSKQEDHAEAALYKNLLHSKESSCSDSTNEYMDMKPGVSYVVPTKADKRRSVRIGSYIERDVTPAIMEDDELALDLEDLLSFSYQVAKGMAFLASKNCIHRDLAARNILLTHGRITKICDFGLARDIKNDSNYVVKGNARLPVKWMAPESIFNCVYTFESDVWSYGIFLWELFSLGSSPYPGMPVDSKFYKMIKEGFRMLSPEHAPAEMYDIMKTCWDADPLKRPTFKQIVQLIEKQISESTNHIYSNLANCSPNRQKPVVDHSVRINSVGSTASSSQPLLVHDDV
Hepatocyte growth factor receptor, sequence (P08581 whole entry): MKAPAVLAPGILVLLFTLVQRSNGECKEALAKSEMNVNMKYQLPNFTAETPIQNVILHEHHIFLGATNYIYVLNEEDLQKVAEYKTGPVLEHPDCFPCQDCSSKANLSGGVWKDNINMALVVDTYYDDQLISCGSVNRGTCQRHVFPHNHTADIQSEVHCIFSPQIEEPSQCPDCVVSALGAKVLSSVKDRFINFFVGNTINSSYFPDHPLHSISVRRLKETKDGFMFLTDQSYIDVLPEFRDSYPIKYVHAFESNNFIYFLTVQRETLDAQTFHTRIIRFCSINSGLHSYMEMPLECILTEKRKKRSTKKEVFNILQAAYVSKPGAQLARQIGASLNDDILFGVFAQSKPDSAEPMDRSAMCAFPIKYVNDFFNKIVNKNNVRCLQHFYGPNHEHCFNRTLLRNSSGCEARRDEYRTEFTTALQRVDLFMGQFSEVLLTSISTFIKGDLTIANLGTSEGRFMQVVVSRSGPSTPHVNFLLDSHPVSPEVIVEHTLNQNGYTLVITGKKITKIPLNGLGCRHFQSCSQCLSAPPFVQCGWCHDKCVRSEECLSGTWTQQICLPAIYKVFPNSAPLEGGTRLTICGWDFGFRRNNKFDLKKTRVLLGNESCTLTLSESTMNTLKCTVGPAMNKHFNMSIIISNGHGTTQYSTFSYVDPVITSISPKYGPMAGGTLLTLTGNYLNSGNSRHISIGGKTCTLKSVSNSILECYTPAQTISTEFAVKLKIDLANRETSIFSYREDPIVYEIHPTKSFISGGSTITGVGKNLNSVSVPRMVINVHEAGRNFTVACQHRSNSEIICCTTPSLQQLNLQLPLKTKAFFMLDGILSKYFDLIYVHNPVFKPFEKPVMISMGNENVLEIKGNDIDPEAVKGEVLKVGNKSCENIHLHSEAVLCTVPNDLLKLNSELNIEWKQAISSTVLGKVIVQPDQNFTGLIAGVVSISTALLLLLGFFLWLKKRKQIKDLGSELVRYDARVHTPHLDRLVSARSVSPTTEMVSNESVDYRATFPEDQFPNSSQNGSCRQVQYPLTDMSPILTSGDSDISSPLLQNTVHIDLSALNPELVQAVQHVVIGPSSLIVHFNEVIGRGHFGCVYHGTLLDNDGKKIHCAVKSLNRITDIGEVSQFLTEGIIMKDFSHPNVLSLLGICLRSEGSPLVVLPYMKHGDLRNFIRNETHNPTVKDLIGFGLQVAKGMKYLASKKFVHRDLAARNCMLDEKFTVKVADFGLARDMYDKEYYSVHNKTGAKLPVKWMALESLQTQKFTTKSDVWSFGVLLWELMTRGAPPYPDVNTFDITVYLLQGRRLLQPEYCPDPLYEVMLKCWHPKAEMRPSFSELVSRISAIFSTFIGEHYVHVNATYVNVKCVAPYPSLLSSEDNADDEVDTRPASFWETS
Platelet-derived growth factor receptor beta, sequence (P09619 whole entry): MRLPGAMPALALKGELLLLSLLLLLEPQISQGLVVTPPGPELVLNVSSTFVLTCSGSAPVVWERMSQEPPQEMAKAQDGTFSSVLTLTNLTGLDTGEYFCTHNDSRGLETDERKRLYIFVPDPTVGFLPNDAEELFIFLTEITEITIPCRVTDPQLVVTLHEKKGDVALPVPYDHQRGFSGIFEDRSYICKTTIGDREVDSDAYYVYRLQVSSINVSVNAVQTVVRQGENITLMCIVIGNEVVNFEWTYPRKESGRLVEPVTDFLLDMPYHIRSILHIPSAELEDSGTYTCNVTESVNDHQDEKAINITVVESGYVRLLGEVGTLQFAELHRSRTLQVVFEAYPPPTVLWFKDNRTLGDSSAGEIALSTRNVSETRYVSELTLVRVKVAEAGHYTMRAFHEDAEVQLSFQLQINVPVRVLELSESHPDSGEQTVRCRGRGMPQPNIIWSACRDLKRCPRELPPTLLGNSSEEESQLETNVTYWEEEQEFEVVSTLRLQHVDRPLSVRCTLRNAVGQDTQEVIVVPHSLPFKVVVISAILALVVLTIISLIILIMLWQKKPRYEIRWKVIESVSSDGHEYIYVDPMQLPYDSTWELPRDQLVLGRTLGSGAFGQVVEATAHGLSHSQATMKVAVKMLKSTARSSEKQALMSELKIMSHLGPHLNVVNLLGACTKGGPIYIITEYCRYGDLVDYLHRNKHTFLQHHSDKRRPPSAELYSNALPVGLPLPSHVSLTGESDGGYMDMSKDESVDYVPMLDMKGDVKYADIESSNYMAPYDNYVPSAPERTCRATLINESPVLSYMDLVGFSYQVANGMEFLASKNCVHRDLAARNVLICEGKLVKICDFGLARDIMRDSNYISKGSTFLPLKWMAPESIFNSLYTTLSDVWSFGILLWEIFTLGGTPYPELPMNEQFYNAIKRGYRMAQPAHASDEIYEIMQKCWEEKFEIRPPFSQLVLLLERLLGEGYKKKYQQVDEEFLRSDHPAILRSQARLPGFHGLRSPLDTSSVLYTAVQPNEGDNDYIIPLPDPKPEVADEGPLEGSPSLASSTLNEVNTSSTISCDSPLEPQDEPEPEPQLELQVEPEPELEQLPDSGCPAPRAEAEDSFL

| Structure (SMILES) | IC50 (HT-29) [µM] | IC50 (MCF7) [µM] | IC50 [1] [µM] | IC50 (A549) [µM] | IC50 [2] [µM] | IC50 [3] [µM] | IC50 [4] [µM] | IC50 [5] [µM] | IC50 [6] [µM] |
| --- | --- | --- | --- | --- | --- | --- | --- | --- | --- |
| Cc1c(C(=O)Nc2ccc(Oc3ccnc4[nH]ccc34)c(F)c2)nnn1-c1ccc(F)cc1 | 0.12 | 0.17 | 4.35 | 0.15 |  |  |  |  |  |
| O=C(Nc1ccc(Oc2ccnc3[nH]ccc23)c(F)c1)c1nnn(-c2ccccc2F)c1C(F)(F)F | 0.073 | 0.28 | 2.13 | 0.19 |  |  |  |  |  |
| O=C(Nc1ccc(Oc2ccnc3[nH]ccc23)cc1)c1nnn(-c2ccccc2)c1C(F)(F)F | 0.19 | 0.26 | 3.57 | 0.29 |  |  |  |  |  |
| COc1ccc(-n2nnc(C(=O)Nc3ccc(Oc4ccnc5[nH]ccc45)c(F)c3)c2C)cc1 | 0.59 |  |  | 0.71 |  |  |  |  |  |
| O=C(Nc1ccc(Oc2ccnc3[nH]ccc23)cc1)c1nnn(-c2ccc(F)cc2)c1C(F)(F)F | 0.093 | 0.21 | 2.83 | 0.18 |  |  |  |  |  |
| Cc1c(C(=O)Nc2ccc(Oc3ccnc4[nH]ccc34)cc2)nnn1-c1ccc(F)cc1 | 0.18 | 0.39 | 3.45 | 0.22 |  |  |  |  |  |
| O=C(Nc1ccc(Oc2ccnc3[nH]ccc23)cc1)c1nnn(-c2ccc(F)c(Cl)c2)c1C(F)(F)F | 1.02 |  |  | 1.12 |  |  |  |  |  |
| O=C(Nc1ccc(Oc2ccnc3[nH]ccc23)c(F)c1)c1nnn(-c2ccc(F)cc2)c1C(F)(F)F | 0.029 | 0.11 | 1.52 | 0.082 | 0.325 | 0.00457 | 0.00168 | 0.00206 | 0.0862 |
| O=C(Nc1ccc(Oc2ccnc3[nH]ccc23)cc1)c1nnn(-c2ccc(F)c(F)c2)c1C(F)(F)F | 0.52 | 0.69 | 7.31 | 0.79 |  |  |  |  |  |
| Cc1c(C(=O)Nc2ccc(Oc3ccnc4[nH]ccc34)c(F)c2)nnn1-c1ccc(F)c(F)c1 | 0.61 | 0.82 | 6.54 | 0.57 |  |  |  |  |  |
| O=C(Nc1ccc(Oc2ccnc3[nH]ccc23)c(F)c1)c1nnn(-c2ccc(F)c(Cl)c2)c1C(F)(F)F | 0.63 |  |  | 0.82 |  |  |  |  |  |
| COc1ccc(-n2nnc(C(=O)Nc3ccc(Oc4ccnc5[nH]ccc45)cc3)c2C)cc1 | 1.16 |  |  | 2.42 |  |  |  |  |  |
| COc1ccc(-n2nnc(C(=O)Nc3ccc(Oc4ccnc5[nH]ccc45)c(F)c3)c2C(F)(F)F)cc1 | 0.29 | 0.51 | 1.85 | 0.36 |  |  |  |  |  |
| O=C(Nc1ccc(Oc2ccnc3[nH]ccc23)cc1)c1nnn(-c2ccc(Cl)c(C(F)(F)F)c2)c1C(F)(F)F | 1.53 |  |  | 2.34 |  |  |  |  |  |
| O=C(Nc1ccc(Oc2ccnc3[nH]ccc23)cc1)c1nnn(-c2ccccc2F)c1C(F)(F)F | 0.12 | 0.29 | 3.69 | 0.21 |  |  |  |  |  |
| Cc1c(C(=O)Nc2ccc(Oc3ccnc4[nH]ccc34)c(F)c2)nnn1-c1ccccc1F | 0.18 | 0.42 | 3.24 | 0.39 |  |  |  |  |  |
| Cc1c(C(=O)Nc2ccc(Oc3ccnc4[nH]ccc34)cc2)nnn1-c1ccc(F)c(Cl)c1 | 2.18 | 6.31 | 12.6 | 0.98 |  |  |  |  |  |
| Cc1c(C(=O)Nc2ccc(Oc3ccnc4[nH]ccc34)c(F)c2)nnn1-c1ccccc1 | 0.29 | 0.35 | 2.34 | 0.36 |  |  |  |  |  |
| Cc1c(C(=O)Nc2ccc(Oc3ccnc4[nH]ccc34)cc2)nnn1-c1ccc(Cl)c(C(F)(F)F)c1 | 3.29 | 8.41 | 10.9 | 2.83 |  |  |  |  |  |
| O=C(Nc1ccc(Oc2ccnc3[nH]ccc23)c(F)c1)c1nnn(-c2ccc(F)c(F)c2)c1C(F)(F)F | 0.32 | 0.59 | 2.48 | 0.35 |  |  |  |  |  |
| Cc1c(C(=O)Nc2ccc(Oc3ccnc4[nH]ccc34)c(F)c2)nnn1-c1ccc(Cl)c(C(F)(F)F)c1 | 1.12 |  |  | 2.37 |  |  |  |  |  |
| Cc1c(C(=O)Nc2ccc(Oc3ccnc4[nH]ccc34)cc2)nnn1-c1ccccc1 | 0.35 | 0.32 | 7.26 | 0.42 |  |  |  |  |  |
| COc1ccc(-n2nnc(C(=O)Nc3ccc(Oc4ccnc5[nH]ccc45)cc3)c2C(F)(F)F)cc1 | 0.29 | 0.58 | 4.85 | 0.46 |  |  |  |  |  |
| O=C(Nc1ccc(Oc2ccnc3[nH]ccc23)c(F)c1)c1nnn(-c2ccc(Cl)c(C(F)(F)F)c2)c1C(F)(F)F | 1.05 |  |  | 1.29 |  |  |  |  |  |
| Cc1c(C(=O)Nc2ccc(Oc3ccnc4[nH]ccc34)c(F)c2)nnn1-c1ccc(F)c(Cl)c1 | 1.06 |  |  | 0.73 |  |  |  |  |  |
| Cc1c(C(=O)Nc2ccc(Oc3ccnc4[nH]ccc34)cc2)nnn1-c1ccccc1F | 0.36 | 0.28 | 3.45 | 0.32 |  |  |  |  |  |
| Cc1c(C(=O)Nc2ccc(Oc3ccnc4[nH]ccc34)cc2)nnn1-c1ccc(F)c(F)c1 | 1.07 |  |  | 2.26 |  |  |  |  |  |
| O=C(Nc1ccc(Oc2ccnc3[nH]ccc23)c(F)c1)c1nnn(-c2ccccc2)c1C(F)(F)F | 0.091 | 1.15 | 2.32 | 0.22 |  |  |  |  |  |
